Experimental data taken from paper PMC4591930 (Angewandte Chemie (International ed. in English), 2015).
Values belong to the compound of their own block, whether it stands above or below them. Where a SMILES comes first, the peptide text is derived from it. [ ]: non-standard residue; d: D form. The star is where a group is joined. FITC = O=C1OC2(c3ccc(O)cc3Oc3cc(O)ccc32)c2ccc(NC(=S)*)cc21; Phe(4-F) = N[C@@H](Cc1ccc(F)cc1)C(=O)O; d2Nal = N[C@H](Cc1ccc2ccccc2c1)C(=O)O; dNle = CCCC[C@@H](N)C(=O)O

Experiments:
H1299 cells = assay: Annexin-FITC / propidium iodide flow cytometry of treated H1299 cells; assay type: cell-based, human; conditions: 10 μM, 3 h
[1] = test system: phosphorylation of Akt at Thr308; assay: EGF-stimulated Akt Thr308 phosphorylation in H1299 cells; assay type: cell-based, human
Method in brief: (§1)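 H1299 cells exposed to a range of test compound concentrations for 10 min, then stimulated with EGF (50 ng/ml) for 5 min before lysis. Phospho-Akt (Thr308) and phospho-MEK detected by immunoblot, with total Akt and MEK blotted alongside.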

caspase-3 activity = assay: Caspase-3 activity in H1299 cells; assay type: cell-based, human; conditions: 10 μM, 3 h
lung cancer cells [2] = assay: Cell permeability of hits; assay type: cell-based, human; conditions: qualitative
Method in brief: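 A549 lung cancer cells given 5 μM FITC-labelled test compound for 30 min. Uptake viewed live by confocal microscopy with DRAQ5 nuclear counterstain. Total cell-associated fluorescence measured by flow cytometry against untreated control cells.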

Ras-Raf interaction = Ras-Raf interaction (Homo sapiens, UniProt P01116, G12V); assay: Homogeneous time-resolved fluorescence; assay type: binding; conditions: Gln-8 replaced with L- or D-arginine, versus 9A1-4
Sequence of Ras-Raf interaction (P01116 1-188 isoform P01116-2 G12V): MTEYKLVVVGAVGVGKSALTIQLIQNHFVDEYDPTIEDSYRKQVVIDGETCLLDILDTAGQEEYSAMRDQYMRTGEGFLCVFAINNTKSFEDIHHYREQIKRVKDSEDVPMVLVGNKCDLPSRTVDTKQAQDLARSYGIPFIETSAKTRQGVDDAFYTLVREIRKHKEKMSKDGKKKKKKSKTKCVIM

phosphorylation of MEK = assay: EGF-stimulated MEK phosphorylation in H1299 cells; assay type: cell-based, human
Method in brief: as §1

Ras-B-Raf interaction = assay: Ras-B-Raf co-immunoprecipitation in H358 cells; assay type: cell-based, human; conditions: anti-Ras precipitation, anti-B-Raf immunoblot
Method in brief: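 H358 lung cancer cells treated with increasing test compound concentrations. Lysates immunoprecipitated with anti-Ras antibody and co-precipitated B-Raf detected by anti-B-Raf immunoblot. Whole-cell lysate blotted alongside.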

lung cancer cells [3] = assay: Anti-proliferative activity against lung cancer cells; assay type: cell-based, human; conditions: qualitative
K-Ras = K-Ras (Homo sapiens, UniProt P01116, G12V); assay: Fluorescence anisotropy; assay type: binding; conditions: fluorescence anisotropy in solution
Sequence of K-Ras (P01116 1-188 isoform P01116-2 G12V): as above

A549 lung cancer cells = assay: Flow cytometry of cellular uptake of FITC-labeled peptides; assay type: cell-based, human; conditions: 5 μM, 30 min
[4] = biological target: panel of five arbitrarily selected control proteins; assay: FA binding to control proteins

SMILES: CCCC[C@H]1NC(=O)[C@H]([C@@H](C)O)NC(=O)[C@@H](C)NC(=O)[C@H](CCCNC(=N)N)NC(=O)[C@H](CCCNC(=N)N)NC(=O)[C@H](CCCNC(=N)N)NC(=O)[C@@H](Cc2ccc3ccccc3c2)NC(=O)[C@H](CCCNC(=N)N)NC(=O)[C@H](Cc2ccc(F)cc2)NC(=O)[C@H](Cc2c[nH]c3ccccc23)NC(=O)[C@H](CCC(N)=O)NC1=O [9A5] (cyclo(QW[Phe(4-F)]R[d2Nal]RRR[dA]T[dNle]))
annexin-FITC and propidium iodide staining (H1299 cells): positive
concentration abolishing Akt Thr308 phosphorylation ([1]; H1299 cells): ≥ 12 µM
exposure time at which dephosphorylation of Akt was largely complete ([1]; time-course experiment): 10 min
fold increase in caspase-3 activity (caspase-3 activity): 2.3 fold
cell permeability (lung cancer cells [2]): improved cell permeability
fold higher affinity for K-Ras (Ras-Raf interaction): ~ 4 fold
concentration abolishing MEK phosphorylation (phosphorylation of MEK; H1299 cells): ≥ 12 µM
exposure time at which dephosphorylation of MEK was largely complete (phosphorylation of MEK; time-course experiment): 10 min
inhibition of Ras-B-Raf interaction in cells (Ras-B-Raf interaction): dose-dependently inhibited

cell permeability (lung cancer cells [2]): cell permeable
binding to K-Ras (K-Ras): strong binding
SMILES: CCCC[C@H]1NC(=O)[C@H]([C@@H](C)O)NC(=O)[C@@H](C)NC(=O)[C@H](CCC(N)=O)NC(=O)[C@H](CCCNC(=N)N)NC(=O)[C@H](CCCNC(=N)N)NC(=O)[C@@H](Cc2ccc3ccccc3c2)NC(=O)[C@H](CCCNC(=N)N)NC(=O)[C@H](Cc2ccc(F)cc2)NC(=O)[C@H](Cc2c[nH]c3ccccc23)NC(=O)[C@@H](CO)NC1=O [9A] (cyclo([dS]W[Phe(4-F)]R[d2Nal]RRQ[dA]T[dNle]))
anti-proliferative activity (lung cancer cells [3]): weak anti-proliferative activity

cell permeability (lung cancer cells [2]): improved cell permeability
fold higher affinity for K-Ras (Ras-Raf interaction): ~ 4 fold
SMILES: CCCC[C@H]1NC(=O)[C@H]([C@@H](C)O)NC(=O)[C@@H](C)NC(=O)[C@@H](CCCNC(=N)N)NC(=O)[C@H](CCCNC(=N)N)NC(=O)[C@H](CCCNC(=N)N)NC(=O)[C@@H](Cc2ccc3ccccc3c2)NC(=O)[C@H](CCCNC(=N)N)NC(=O)[C@H](Cc2ccc(F)cc2)NC(=O)[C@H](Cc2c[nH]c3ccccc23)NC(=O)[C@H](CCC(N)=O)NC1=O [9A6] (cyclo(QW[Phe(4-F)]R[d2Nal]RR[dR][dA]T[dNle]))

SMILES: CCCC[C@H]1NC(=O)[C@H]([C@@H](C)O)NC(=O)[C@@H](C)NC(=O)[C@H](CCCNC(=N)N)NC(=O)[C@H](CCCNC(=N)N)NC(=O)[C@H](CCCCNC(=S)Nc2ccc3c(c2)C(=O)OC32c3ccc(O)cc3Oc3cc(O)ccc32)NC(=O)[C@@H](Cc2ccc3ccccc3c2)NC(=O)[C@H](CCCNC(=N)N)NC(=O)[C@H](Cc2ccc(F)cc2)NC(=O)[C@H](Cc2c[nH]c3ccccc23)NC(=O)[C@H](CCC(N)=O)NC1=O [FITC-9A5] (cyclo(QW[Phe(4-F)]R[d2Nal]K(FITC)RR[dA]T[dNle]))
fold more efficient cell entry than FITC-9A54 (A549 lung cancer cells): ~ 5 fold
Kd [4]: ≥ 30 µM
